Drawing on ChEMBL document CHEMBL1144032, “Potent antagonists of the CCR2b receptor. Part 3: SAR of the (R)-3-aminopyrrolidine series” (Bioorg Med Chem Lett, 2008), this text covers Activity, IC50 and inhibition for 58 compounds.

Active and inactive are the calls of the source. The rule behind the calls is not given here. Some results are limits rather than exact numbers.

Test [1] deals with T1, C-C chemokine receptor type 2 (Homo sapiens, UniProt P41597). The experiment in a line: Antagonist activity at human CCR2 in THP1 cells assessed as inhibition of calcium flux in absence of MCP1. The test is classed as functional, cell-based. As to conditions: THP-1. Background: Calcium assays in cells follow changes in intracellular calcium, usually with a dye or a luminescent sensor.
Target sequence in this assay (P41597 whole entry, looked up): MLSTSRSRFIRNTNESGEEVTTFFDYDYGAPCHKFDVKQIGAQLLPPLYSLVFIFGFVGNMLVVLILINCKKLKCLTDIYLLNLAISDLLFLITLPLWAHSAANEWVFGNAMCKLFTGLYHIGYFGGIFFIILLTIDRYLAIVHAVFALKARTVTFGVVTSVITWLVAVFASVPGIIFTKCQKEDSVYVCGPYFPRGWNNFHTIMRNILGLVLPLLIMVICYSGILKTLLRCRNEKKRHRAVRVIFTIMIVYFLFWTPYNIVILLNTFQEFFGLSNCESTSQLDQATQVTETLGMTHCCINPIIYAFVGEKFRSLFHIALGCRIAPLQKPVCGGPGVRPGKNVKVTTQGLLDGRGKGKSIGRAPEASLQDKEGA

Test [2] deals with T1, C-C chemokine receptor type 2. Description: Antagonist activity at human CCR2 in THP1 cells assessed as inhibition of MCP1-induced calcium flux. The test is classed as functional, cell-based, THP-1. Summed up: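 THP-1 cells grown in HBSS loading buffer with 1% FBS and 20 mM HEPES, spun down, then loaded 30 min with Fluo-3 AM (2 million cells/mL, 4 µM dye, 20 mM HEPES, 0.1% BSA, 5 mM probenecid). Washed three times into HEPES/NaCl/glucose buffer with 2.5 mM probenecid, 1.25 mM CaCl2 and 0.1% BSA; 150,000 cells/well. Compound added 3 min before 10^-7 M human MCP-1; intracellular Ca2+ read by FLIPR.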
Target sequence in this assay (P41597 whole entry): as the sequence (P41597 whole entry, looked up) above

Test [3] shares this target. The experiment in a line: Displacement of [125I]MCP1 from human CCR2b in THP1 cells. Format: cell-based, THP-1. Summed up: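 Radioligand competition with [125I]-MCP-1 on THP-1 cells. IC50 taken from dose-response curves built from duplicate points; where SD is given, value is mean of at least three independent experiments.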
For orientation: Loss of bound radioactivity is the signal in a displacement assay; it reports binding, not function.
Target sequence in this assay (P41597 whole entry): as the sequence (P41597 whole entry, looked up) above

In test [4] the target is T2, C-C chemokine receptor type 1 (Homo sapiens) (UniProt P32246).
T2 sequence (whole entry): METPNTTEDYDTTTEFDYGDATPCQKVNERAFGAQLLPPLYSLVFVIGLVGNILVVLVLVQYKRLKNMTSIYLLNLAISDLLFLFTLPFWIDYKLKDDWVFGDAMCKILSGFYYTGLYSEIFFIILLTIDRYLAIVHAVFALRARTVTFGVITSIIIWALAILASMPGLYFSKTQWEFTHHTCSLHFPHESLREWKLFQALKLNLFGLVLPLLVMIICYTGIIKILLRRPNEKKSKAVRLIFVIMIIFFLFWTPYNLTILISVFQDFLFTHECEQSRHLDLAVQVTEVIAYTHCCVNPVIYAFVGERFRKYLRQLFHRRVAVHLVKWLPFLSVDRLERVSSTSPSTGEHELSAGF
The experiment in a line: Displacement of [125I]MIP-1alpha from human CCR1 in THP cells at 1 uM.

Test [5] addresses T3, C-C chemokine receptor type 1 (Homo sapiens, UniProt P32246).
T3 sequence (P32246 whole entry): T2 sequence (whole entry)
Description: Displacement of [125I]MIP-1alpha from human CCR1 in THP cells.

For test [6], the target named is T1, C-C chemokine receptor type 2. Description: Displacement of [125I]MCP1 from human CCR2b in HEK293 cells. Format: cell-based. Summed up: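 Competition for [125I]-MCP-1 binding on HEK293 cells transfected with human CCR2b receptor.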
Target sequence in this assay (P41597 whole entry): as the sequence (P41597 whole entry, looked up) above

The term IC50 denotes the concentration that inhibits the measured activity by half. Regarding `Cc1ccc(CN2CC[C@@H](NC(=O)CNC(=O)c3cc(C(F)(F)F)ccc3N)C2)c(C)c1`, the result in test [1] was inactive. Further, the IC50 is 7.5 nM in test [2] and 3.2 nM in test [3].

The compound `CCc1ccc(CN2CC[C@@H](NC(=O)CNC(=O)c3cccc(C(F)(F)F)c3)C2)cc1` registered an IC50 in test [3] of 59 nM.

As to `COc1cc(CN2CC[C@@H](NC(=O)CNC(=O)c3cccc(C(F)(F)F)c3)C2)ccc1O`, in test [3], the IC50 stood at 153 nM.

In turn, `O=C(CNC(=O)c1cccc(C(F)(F)F)c1)N[C@@H]1CCN(Cc2ccc([N+](=O)[O-])cc2)C1` had an IC50 in test [3] of 1550 nM.

For `Nc1ccccc1C(=O)NCC(=O)N[C@@H]1CCN(Cc2ccc(Cl)cc2)C1`, the IC50 in test [3] is greater than 10000 nM.

Regarding `O=C(CNC(=O)c1cccc(C(F)(F)F)c1)N[C@@H]1CCN(Cc2ccc(Cl)cc2Cl)C1`, in test [3], the IC50 came to 300 nM.

On to `COc1cccc(C(=O)NCC(=O)N[C@@H]2CCN(Cc3ccc(Cl)cc3)C2)c1`, for which, in test [3], the IC50 was greater than 10000 nM.

`O=C(CNC(=O)c1cccc(C(F)(F)F)c1)N[C@@H]1CCN(Cc2ccccc2Cl)C1` returned an IC50 in test [3] of 630 nM.

As for `COc1ccc(CN2CC[C@@H](NC(=O)CNC(=O)c3cc(C(F)(F)F)ccc3N)C2)cc1O`, in test [3], the IC50 came out at 53 nM.

In turn, `O=C(CNC(=O)c1cccc(C(F)(F)F)c1)N[C@@H]1CCN(Cc2ccc(F)cc2)C1` had an IC50 in test [3] of 960 nM.

With `O=C(CNC(=O)c1ccc(C(F)(F)F)cc1)N[C@@H]1CCN(Cc2ccc(Cl)cc2)C1`, the IC50 in test [3] was greater than 5000 nM.

With `Nc1ccc([N+](=O)[O-])cc1C(=O)NCC(=O)N[C@@H]1CCN(Cc2ccc(Cl)cc2)C1`, the IC50 in test [3] turned out to be 208 nM.

`O=C(CNC(=O)c1cccc(C(F)(F)F)c1)N[C@@H]1CCN(Cc2ccccc2-c2ccc3ccccc3c2)C1` displayed an IC50 in test [3] of 759 nM.

With `Cc1cccc(CN2CC[C@@H](NC(=O)CNC(=O)c3cccc(C(F)(F)F)c3)C2)c1`, in test [3], the IC50 came out at 3100 nM.

`Nc1ccc(C(F)(F)F)cc1C(=O)NCC(=O)N[C@@H]1CCN(Cc2ccc(Cl)cc2Cl)C1` registered an IC50 in test [3] of 96 nM.

Broadly, the inhibition is how much of the control response was suppressed. A lower inhibition goes with a response near the control. In turn, `Nc1ccc(C(F)(F)F)cc1C(=O)NCC(=O)N[C@@H]1CCN(Cc2ccc(Cl)cc2)C1` yielded an inhibition in test [4] of 25%. For the same compound, the IC50 is greater than 1000 nM in test [5], 45 nM in test [6], 23.1 nM in test [2] and 26 nM in test [3]. Moreover, the result in test [1] was inactive.

In turn, `COc1cc(CN2CC[C@@H](NC(=O)CNC(=O)c3cc(C(F)(F)F)ccc3N)C2)ccc1O` returned an IC50 in test [3] of 39 nM.

Take `Cc1ccccc1CN1CC[C@@H](NC(=O)CNC(=O)c2cccc(C(F)(F)F)c2)C1`: in test [3], the 50% inhibitory concentration (IC50) worked out at 960 nM.

`Cc1ccc(CN2CC[C@@H](NC(=O)CNC(=O)c3cc(C(F)(F)F)ccc3N)C2)cc1` came in with an IC50 in test [3] of 20 nM.

In test [3], `COc1ccc(CN2CC[C@@H](NC(=O)CNC(=O)c3cc(C(F)(F)F)ccc3N)C2)cc1` yielded an IC50 of 20 nM.

Turning to `O=C(CNC(=O)c1cccc(C(F)(F)F)c1)N[C@@H]1CCN(Cc2ccccc2)C1`, in test [3], the IC50 was 690 nM.

In test [3], `Nc1cc(CN2CC[C@@H](NC(=O)CNC(=O)c3cc(C(F)(F)F)ccc3N)C2)ccc1O` yielded an IC50 of 14 nM.

Consider `O=C(CNC(=O)c1cccc(C(F)(F)F)c1)N[C@@H]1CCN(Cc2ccc(O)cc2)C1`, for which, in test [1], the outcome was inactive. In addition, the IC50 in test [2] turned out to be 365 nM; in test [3], 226 nM.

In test [3], `COc1ccc(CN2CC[C@@H](NC(=O)CNC(=O)c3cc(C(F)(F)F)ccc3N)C2)cc1N` displayed a 50% inhibitory concentration (IC50) of 5.3 nM.

In test [3], `Nc1ccc(Br)cc1C(=O)NCC(=O)N[C@@H]1CCN(Cc2ccc(Cl)cc2)C1` returned an IC50 of 643 nM.

Consider `O=C(CNC(=O)c1cccc(Br)c1)N[C@@H]1CCN(Cc2ccc(Cl)cc2)C1`, for which the IC50 in test [3] was determined as 785 nM.

`O=C(CNC(=O)c1cccc(C(F)(F)F)c1)N[C@@H]1CCN(Cc2ccc(Br)cc2)C1` yielded an IC50 in test [3] of 166 nM.

Turning to `O=C(CNC(=O)c1cccc([N+](=O)[O-])c1)N[C@@H]1CCN(Cc2ccc(Cl)cc2)C1`, in test [3], the IC50 was determined as 832 nM.

In turn, `O=C(CNC(=O)c1ccc(Cl)cc1)N[C@@H]1CCN(Cc2ccc(Cl)cc2)C1` had an IC50 in test [3] greater than 5000 nM.

In test [3], `Nc1ccc(C(F)(F)F)cc1C(=O)NCC(=O)N[C@@H]1CCN(Cc2ccc(O)cc2)C1` gave an IC50 of 42 nM.

In test [3], `C=Cc1ccc(CN2CC[C@@H](NC(=O)CNC(=O)c3cccc(C(F)(F)F)c3)C2)cc1` returned an IC50 of 121 nM.

The compound `Nc1cccc(C(=O)NCC(=O)N[C@@H]2CCN(Cc3ccc(Cl)cc3)C2)c1` registered an IC50 in test [3] greater than 10000 nM.

With `C=Cc1ccc(CN2CC[C@@H](NC(=O)CNC(=O)c3cc(C(F)(F)F)ccc3N)C2)cc1`, the IC50 in test [3] was 19 nM.

Compound `O=C(CNC(=O)c1cccc(Cl)c1)N[C@@H]1CCN(Cc2ccc(Cl)cc2)C1` had an IC50 in test [3] of 2400 nM.

Compound `Nc1ccc(Cl)cc1C(=O)NCC(=O)N[C@@H]1CCN(Cc2ccc(Cl)cc2)C1` returned an IC50 in test [3] of 730 nM.

`Cc1ccc(C(=O)NCC(=O)N[C@@H]2CCN(Cc3ccc(Cl)cc3)C2)cc1` registered an IC50 in test [3] of 10000 nM.

Compound `Nc1ccc(OC(F)(F)F)cc1C(=O)NCC(=O)N[C@@H]1CCN(Cc2ccc(Cl)cc2)C1` came in with an IC50 in test [3] of 88 nM.

With `Cc1ccc(CN2CC[C@@H](NC(=O)CNC(=O)c3cccc(C(F)(F)F)c3)C2)cc1`, the result in test [1] was inactive. Also, the IC50 in test [2] amounted to 64 nM; in test [3], 116 nM.

In the case of `O=C(CNC(=O)c1ccccc1Cl)N[C@@H]1CCN(Cc2ccc(Cl)cc2)C1`, the IC50 in test [3] is greater than 10000 nM.

`CC(=O)Nc1ccc(CN2CC[C@@H](NC(=O)CNC(=O)c3cccc(C(F)(F)F)c3)C2)cc1` had an IC50 in test [3] of 305 nM.

The compound `Cc1cccc(C(=O)NCC(=O)N[C@@H]2CCN(Cc3ccc(Cl)cc3)C2)c1` displayed an IC50 in test [3] of 2380 nM.

Take `Nc1cc(CN2CC[C@@H](NC(=O)CNC(=O)c3cc(C(F)(F)F)ccc3N)C2)ccc1Cl`: the IC50 in test [3] came to 4.1 nM.

In test [3], `O=C(CNC(=O)c1cccc(C(F)(F)F)c1)N[C@@H]1CCN(Cc2cccc(Cl)c2)C1` yielded an IC50 greater than 5000 nM.

In turn, `N#Cc1cccc(C(=O)NCC(=O)N[C@@H]2CCN(Cc3ccc(Cl)cc3)C2)c1` showed an IC50 in test [3] greater than 10000 nM.

Take `CSc1ccc(CN2CC[C@@H](NC(=O)CNC(=O)c3cccc(C(F)(F)F)c3)C2)cc1`: the IC50 in test [3] came to 204 nM.

For the compound `O=C(CNC(=O)c1ccccc1)N[C@@H]1CCN(Cc2ccc(Cl)cc2)C1`, in test [3], the IC50 was greater than 10000 nM.

For `O=C(CNC(=O)c1cccc(C(F)(F)F)c1)N[C@@H]1CCN(Cc2ccc(OC(F)(F)F)cc2)C1`, the IC50 in test [3] worked out at 610 nM.

On to `COc1cccc(CN2CC[C@@H](NC(=O)CNC(=O)c3cccc(C(F)(F)F)c3)C2)c1`, for which, in test [3], the 50% inhibitory concentration (IC50) was 3170 nM.

In the case of `Nc1ccc(I)cc1C(=O)NCC(=O)N[C@@H]1CCN(Cc2ccc(Cl)cc2)C1`, the IC50 in test [3] was 308 nM.

As for `CCc1ccc(CN2CC[C@@H](NC(=O)CNC(=O)c3cc(C(F)(F)F)ccc3N)C2)cc1`, the outcome in test [1] was inactive. In addition, the IC50 in test [2] amounted to 5.3 nM; in test [3] it was 11 nM.

As to `O=C(CNC(=O)c1ccccc1C(F)(F)F)N[C@@H]1CCN(Cc2ccc(Cl)cc2)C1`, the IC50 in test [3] was greater than 10000 nM.

In test [3], `COc1ccccc1CN1CC[C@@H](NC(=O)CNC(=O)c2cccc(C(F)(F)F)c2)C1` came in with an IC50 of 1360 nM.

For `COc1ccc(CN2CC[C@@H](NC(=O)CNC(=O)c3cccc(C(F)(F)F)c3)C2)cc1`, the IC50 in test [3] stood at 114 nM.

Compound `O=C(CNC(=O)c1cccc(OC(F)(F)F)c1)N[C@@H]1CCN(Cc2ccc(Cl)cc2)C1` displayed an IC50 in test [3] of 489 nM.

Take `Cc1ccccc1C(=O)NCC(=O)N[C@@H]1CCN(Cc2ccc(Cl)cc2)C1`: in test [3], the IC50 is greater than 10000 nM.

In turn, `N#Cc1ccc(CN2CC[C@@H](NC(=O)CNC(=O)c3cccc(C(F)(F)F)c3)C2)cc1` came in with an IC50 in test [3] of 2650 nM.

`Cc1ccc(CN2CC[C@@H](NC(=O)CNC(=O)c3cc(C(F)(F)F)ccc3N)C2)cc1N` yielded an IC50 in test [3] of 6.1 nM.

On to `O=C(CNC(=O)c1cccc(F)c1)N[C@@H]1CCN(Cc2ccc(Cl)cc2)C1`, for which the IC50 in test [3] was determined as 4330 nM.
